pIC50: −log10 of the molar value. Activity calls are given as the source filed them. The rule behind the calls is not given here.
Legend:
[1] = target: Amyloid-beta precursor protein (Homo sapiens, UniProt P05067); test: Inhibition of amyloid beta (1 to 42 residues) (unknown origin) aggregation after 24 hrs by thioflavin T fluorescence assay
[2] = target: Microtubule-associated protein tau (Homo sapiens, UniProt P10636); test: Inhibition of recombinant human TAU three-repeat microtubule-binding domain aggregation expressed in Escherichia coli after 16 hrs by thioflavin T fluorescence assay
Sequence of Microtubule-associated protein tau (P10636 whole entry, the tested form may be a part): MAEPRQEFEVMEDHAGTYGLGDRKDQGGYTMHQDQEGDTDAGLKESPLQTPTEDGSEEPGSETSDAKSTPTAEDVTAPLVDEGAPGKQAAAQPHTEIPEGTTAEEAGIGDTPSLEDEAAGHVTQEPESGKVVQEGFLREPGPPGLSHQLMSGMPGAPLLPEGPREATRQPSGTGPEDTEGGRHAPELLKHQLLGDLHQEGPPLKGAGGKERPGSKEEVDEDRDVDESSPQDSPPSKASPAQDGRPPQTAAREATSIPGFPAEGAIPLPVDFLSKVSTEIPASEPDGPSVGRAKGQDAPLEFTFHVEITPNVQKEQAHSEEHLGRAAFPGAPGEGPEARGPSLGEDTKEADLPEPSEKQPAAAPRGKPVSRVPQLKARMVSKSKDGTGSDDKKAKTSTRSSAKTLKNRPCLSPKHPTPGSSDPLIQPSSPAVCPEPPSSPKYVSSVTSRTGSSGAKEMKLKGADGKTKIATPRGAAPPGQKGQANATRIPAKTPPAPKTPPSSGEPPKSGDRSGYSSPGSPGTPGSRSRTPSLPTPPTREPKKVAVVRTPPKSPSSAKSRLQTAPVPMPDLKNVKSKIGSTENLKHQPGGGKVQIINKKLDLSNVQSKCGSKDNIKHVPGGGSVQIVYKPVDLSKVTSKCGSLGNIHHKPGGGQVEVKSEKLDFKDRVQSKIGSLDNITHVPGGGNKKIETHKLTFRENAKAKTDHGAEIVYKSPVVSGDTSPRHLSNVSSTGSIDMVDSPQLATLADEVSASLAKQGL

[3] = test system: Mus musculus; test: In vivo inhibition of human tau aggregation in JNPL3 human tau P301L transgenic mouse model assessed as reduction in amount of sarkosyl-insoluble tau in brain at 20 to 40 mg/kg/day, po for 4 weeks by ELISA; type: functional, organism-based
[4] = Drug uptake in Sprague-Dawley rat plasma at 5 mg/kg, iv up to 3 hrs by LC-MS/MS analysis; type: ADME, organism-based; settings: in vivo
Summary of the method: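 SD rats given 5 mg/kg intravenously; plasma concentrations sampled up to 3 h post-dose. Mean ± SD, n = 3.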

[5] = Drug uptake in Sprague-Dawley rat brain at 50 mg/kg, po after 3 hrs by LC-MS/MS analysis; type: ADME, organism-based; settings: read-out: Drug uptake
Summary of the method: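 Brains collected from SD rats 3 h after a 50 mg/kg oral dose; tissue drug concentration measured per g tissue. Mean ± SD, n = 3.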

[6] = Tmax in mouse; type: ADME, organism-based; settings: in vivo
[7] = Plasma concentration in Sprague-Dawley rat at 50 mg/kg, po after 3 hrs by LC-MS/MS analysis; type: ADME, organism-based
Summary of the method: (§1)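 SD rats dosed orally at 50 mg/kg; plasma drug levels followed up to 3 h. Mean ± SD, n = 3.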

[8] = Cmax in Sprague-Dawley rat at 50 mg/kg, po after 30 mins by LC-MS/MS analysis; type: ADME, organism-based; design: dose 50 mg/kg, route oral; settings: in vivo; summary of the method: as §1

Sequence of Amyloid-beta precursor protein (P05067 whole entry, the tested form may be a part): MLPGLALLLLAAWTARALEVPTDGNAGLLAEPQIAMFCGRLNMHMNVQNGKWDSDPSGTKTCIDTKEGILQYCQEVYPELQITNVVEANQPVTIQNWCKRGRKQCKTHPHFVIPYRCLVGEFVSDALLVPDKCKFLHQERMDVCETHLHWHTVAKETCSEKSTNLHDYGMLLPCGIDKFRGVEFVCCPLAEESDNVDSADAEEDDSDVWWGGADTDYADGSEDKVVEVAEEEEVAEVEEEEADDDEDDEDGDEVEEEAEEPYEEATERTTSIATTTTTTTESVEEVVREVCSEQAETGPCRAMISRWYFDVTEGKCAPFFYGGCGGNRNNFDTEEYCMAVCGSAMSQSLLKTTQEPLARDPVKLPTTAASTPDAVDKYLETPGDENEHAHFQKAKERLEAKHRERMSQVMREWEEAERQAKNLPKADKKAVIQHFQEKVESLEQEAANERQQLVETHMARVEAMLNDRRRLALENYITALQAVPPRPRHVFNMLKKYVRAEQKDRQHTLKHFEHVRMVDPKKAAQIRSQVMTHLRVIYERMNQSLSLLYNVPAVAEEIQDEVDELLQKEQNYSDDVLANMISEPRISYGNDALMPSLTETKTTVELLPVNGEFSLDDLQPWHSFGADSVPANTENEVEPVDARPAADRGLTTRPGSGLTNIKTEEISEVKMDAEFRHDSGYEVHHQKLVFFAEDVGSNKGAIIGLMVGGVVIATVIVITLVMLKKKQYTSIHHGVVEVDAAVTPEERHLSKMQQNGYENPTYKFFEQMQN

Row | Compound | pIC50 [1] | pIC50 [2] | further results
1 | COc1cc(/C=C/C(=O)CC(=O)/C=C/c2ccc3ccccc3c2)ccc1O | 6.23 | 6.38 | –
2 | COc1ccc(O)c(/C=C/C(=O)CC(=O)/C=C/c2ccc(O)c(OC)c2)c1 | 5.74 | 6.04 | –
3 | COc1cc(O)ccc1/C=C/C(=O)CC(=O)/C=C/c1ccc2cc[nH]c2c1 | 6.28 | 6.64 | –
4 | COc1cc(O)ccc1/C=C/C(=O)CC(=O)/C=C/c1ccc(O)cc1OC | 5.34 | < 5.00 | –
5 | COc1cc(/C=C/C(=O)CC(=O)/C=C/c2ccc(O)cc2OC)ccc1O | 6.04 | 6.24 | –
6 | COc1cc(/C=C/C(=O)CC(=O)/C=C/c2ccccc2)ccc1O | 5.66 | 5.85 | –
7 | COc1ccc(/C=C/C(=O)CC(=O)/C=C/c2ccc3cc[nH]c3c2)c(OC)c1 | 6.21 | 6.15 | –
8 | COc1cc(OCC2CCCO2)ccc1/C=C/C(=O)CC(=O)/C=C/c1ccc2cc[nH]c2c1 (stereo not drawn) | 5.60 | 6.38 | –
9 | COc1cc(OCc2ccccn2)ccc1/C=C/c1cc(/C=C/c2ccc3cc[nH]c3c2)[nH]n1 | 5.92 | 6.18 | inhibition [3]: Active; Drug uptake [4]: Active; concentration at 3 h [5]: 276 ng/g; Tmax [6]: 6 h; concentration at 3 h [7]: 466 ng/mL
10 | COc1cc(OCc2ccccn2)ccc1/C=C/C(=O)CC(=O)/C=C/c1ccc2cc[nH]c2c1 | 6.33 | 6.48 | concentration at 3 h [5]: 1 ng/g; Cmax [8]: 5.7 ng/mL
11 | COc1cc(/C=C/C(=O)CC(=O)/C=C/c2ccco2)ccc1O | 6.12 | 5.70 | –
12 | COc1ccc(/C=C/C(=O)CC(=O)/C=C/c2ccc(O)c(OC)c2)c(O)c1 | 6.03 | 5.85 | –
13 | COc1cc(/C=C/C(=O)CC(=O)/C=C/c2ccc(O)c(OC)c2)ccc1O [CURCUMIN] | – | – | concentration at 3 h [5]: 13 ng/g
14 | COc1cc(OCc2ccccc2)ccc1/C=C/C(=O)CC(=O)/C=C/c1ccc2cc[nH]c2c1 | 5.27 | 6.21 | –
15 | COc1cc(/C=C/C(=O)CC(=O)/C=C/c2c(O)cccc2OC)ccc1O | 5.80 | 6.04 | –
16 | CN(C)c1ccc2nc3ccc(=[N+](C)C)cc-3sc2c1 [METHYLENE BLUE ANHYDROUS] | 6.30 | – | –
17 | COc1cc(/C=C/C(=O)CC(=O)/C=C/c2ccc3c(c2)OCO3)ccc1O | 5.43 | 5.92 | –
18 | COc1cc(/C=C/C(=O)CC(=O)/C=C/c2cccnc2)ccc1O | < 5.00 | < 5.00 | –
19 | COc1cc(/C=C/C(=O)CC(=O)/C=C/c2cccc(O)c2OC)ccc1O | 5.72 | 6.15 | –
20 | COc1ccc(/C=C/C(=O)CC(=O)/C=C/c2ccc(O)c(OC)c2)cc1O | 5.68 | 6.28 | –
21 | COc1cc(O)cc(/C=C/C(=O)CC(=O)/C=C/c2ccc(O)c(OC)c2)c1 | 5.96 | 6.49 | –
22 | COc1cc(/C=C/C(=O)CC(=O)/C=C/c2cc(O)ccc2OC)ccc1O | 5.89 | 6.22 | –
23 | COc1cc(/C=C/C(=O)CC(=O)/C=C/c2cccc(OC)c2O)ccc1O | 5.27 | 6.16 | –
24 | COc1cc(/C=C/C(=O)CC(=O)/C=C/c2ccc3cc[nH]c3c2)ccc1O | 6.38 | 6.36 | –

Reference: ChEMBL document CHEMBL3861992 (Bioorg Med Chem Lett, 2016)
